Measurements from different studies.
Mode: inhibitor
MET: Hepatocyte growth factor receptor (MET, Homo sapiens, UniProt P08581)
MET M1250T: Hepatocyte growth factor receptor (MET, Homo sapiens, UniProt P08581, M1250T)

CCCS(=O)(=O)Nc1ccc(F)c(C(=O)c2c[nH]c3ncc(-c4ccc(Cl)cc4)cc23)c1F
inhibition (MET; enzyme activity; 1 µM): < 20%

CC/C(=N\NC(=O)NCc1cccc(O)c1)c1ccc(O)c(C)c1O
inhibition (MET; enzyme activity; 0.1 µM): 1.1%

CNC(=O)c1cc(Oc2ccc(NC(=O)Nc3ccc(Cl)c(C(F)(F)F)c3)cc2)ccn1
inhibition (MET; enzyme activity; 0.3 µM): -22%

CN(C)C1CCN(CC#Cc2nn(C3CCCC3)c3nc(NCc4ccccc4)ncc23)C1 (stereo not shown)
inhibition (MET; enzyme activity; FRET; 0.1 µM): 6%

COc1cc2ncnc(Nc3ccc(Oc4ccccc4)cc3C)c2cc1OC
inhibition (MET M1250T; enzyme activity; 1 µM): -1%

CS(=O)(=O)Nc1cccc(-c2csc(NC(=O)CSc3nc4nccnc4c(=O)n3CCc3ccccc3)n2)c1
inhibition (MET; enzyme activity; 10 µM): 1%

C=CC(=O)Nc1cc(Nc2nccc(Nc3cc(Cl)c(F)cc3C(C)(C)O)n2)c(OC)cc1N1CC[C@@H](N(C)C)C1
inhibition (MET; enzyme activity; 1 µM): 30%

CSc1nc(C)c(-c2ccnc(Nc3ccc(N4CCOCC4)cc3)c2)[nH]1
inhibition (MET; cell-free assay; 10 µM): 28.2%

COc1cc2ncnc(Nc3ccc(Oc4ccccc4)c(C)c3C)c2cc1OC
inhibition (MET M1250T; enzyme activity; 1 µM): -2%

CNC(=O)c1cc2c(Oc3ccc(NC(=O)C4(C(=O)Nc5ccc(F)cc5)CC4)cc3)ccnc2cc1OC
inhibition (MET M1250T; enzyme activity; radiometric; 1 µM): 99%
